Measured values as given in ChEMBL document CHEMBL5724801, “EUbOPEN Chemogenomics Library - Multiplex” (2024).
Several values for one entry are separate records, joined by “and”; a condition that tells them apart may be missing. Equal entries are not always repeated.

Tested on: U2OS
Assay: Multiplex assay against U2OS
Format: toxicity, cell-based
Details: human
Procedure, shortened: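 Hoechst33342, BioTracker Green Microtubule Cytoskeleton Dye, MitoTracker Red and Annexin V Alexa Fluor 680 were added to live cells at seeding, and imaging on a CQ1 microscope at 37°C and 5% CO2 followed compound addition. Gating by CellPathfinder machine learning separated cells into Hoechst high-intensity objects or normal cells, then normal cells into healthy, pyknosed or fragmented nuclei, then pyknosed cells into mitotic or apoptotic. Per cents of healthy-nucleus cells are reported for the tubulin, mitochondrial-mass and membrane-permeability phenotypes.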

[1] = 12 h, 1 µM, compound concentration 1 uM
[2] = 12 h, 10 µM, compound concentration 10 uM
[3] = 24 h, 1 µM, compound concentration 1 uM
[4] = 24 h, 10 µM, compound concentration 10 uM
[5] = 48 h, 1 µM, compound concentration 1 uM
[6] = 48 h, 10 µM, compound concentration 10 uM

**Q.** With `CCCCC(=O)N(Cc1ccc(-c2ccccc2-c2nnn[nH]2)cc1)[C@H](C(=O)O)C(C)C` as the compound, how does the “Population Apoptotic (%)” value [1] read?
**A.** 85% and 100%

**Q.** What about the “Population Fragmented Nuclei (%)” value [1] of the same compound?
**A.** 28% and 15%

**Q.** What about the “Population Healthy Nuclei (%)” value [1] of the same compound?
**A.** 63% and 79%

**Q.** And the “Population Hoechst High Intensity Objects (%)” value [1]?
**A.** 1% and 3%

**Q.** What about the “Population Membrane Permeable-Phenotype (%)” value [1] of the same compound?
**A.** 8% and 9%

**Q.** And the “Population Mitochondria Different-Phenotype (%)” value [1]?
**A.** 3% and 5%

**Q.** And the “Population Mitotic Cells (%)” value [1]?
**A.** 14% and 0%

**Q.** What about the “Population Normal (%)” value [1] of the same compound?
**A.** 98% and 96%

**Q.** What about the “Population Pyknosed Nuclei (%)” value [1] of the same compound?
**A.** 8% and 4%

**Q.** And the “Population Tubulin-Different-Phenotype (%)” value [1]?
**A.** 4% and 2%

**Q.** What about the “Total Cell Count” value [1] of the same compound?
**A.** 259 and 130

**Q.** And the “Population Apoptotic (%)” value [2]?
**A.** 75%

**Q.** What about the “Population Fragmented Nuclei (%)” value [2] of the same compound?
**A.** 35% and 24%

**Q.** What about the “Population Healthy Nuclei (%)” value [2] of the same compound?
**A.** 55% and 71%

**Q.** And the “Population Hoechst High Intensity Objects (%)” value [2]?
**A.** 1% and 0%

**Q.** And the “Population Membrane Permeable-Phenotype (%)” value [2]?
**A.** 3% and 1%

**Q.** What about the “Population Mitochondria Different-Phenotype (%)” value [2] of the same compound?
**A.** 2%

**Q.** And the “Population Mitotic Cells (%)” value [2]?
**A.** 25%

**Q.** And the “Population Normal (%)” value [2]?
**A.** 98% and 99%

**Q.** And the “Population Pyknosed Nuclei (%)” value [2]?
**A.** 9% and 3%

**Q.** What about the “Population Tubulin-Different-Phenotype (%)” value [2] of the same compound?
**A.** 2% and 0%

**Q.** What about the “Total Cell Count” value [2] of the same compound?
**A.** 218 and 108

**Q.** What about the “Population Apoptotic (%)” value [3] of the same compound?
**A.** 86% and 83%

**Q.** And the “Population Fragmented Nuclei (%)” value [3]?
**A.** 23% and 10%

**Q.** And the “Population Healthy Nuclei (%)” value [3]?
**A.** 68% and 77%

**Q.** What about the “Population Hoechst High Intensity Objects (%)” value [3] of the same compound?
**A.** 2% and 6%

**Q.** And the “Population Membrane Permeable-Phenotype (%)” value [3]?
**A.** 5% and 9%

**Q.** What about the “Population Mitochondria Different-Phenotype (%)” value [3] of the same compound?
**A.** 3% and 6%

**Q.** What about the “Population Mitotic Cells (%)” value [3] of the same compound?
**A.** 13% and 16%

**Q.** What about the “Population Normal (%)” value [3] of the same compound?
**A.** 97% and 93%

**Q.** And the “Population Pyknosed Nuclei (%)” value [3]?
**A.** 7% and 12%

**Q.** What about the “Population Tubulin-Different-Phenotype (%)” value [3] of the same compound?
**A.** 2% and 7%

**Q.** And the “Total Cell Count” value [3]?
**A.** 289 and 158

**Q.** And the “Population Apoptotic (%)” value [4]?
**A.** 82% and 84%

**Q.** What about the “Population Fragmented Nuclei (%)” value [4] of the same compound?
**A.** 31% and 22%

**Q.** And the “Population Healthy Nuclei (%)” value [4]?
**A.** 59% and 67%

**Q.** What about the “Population Hoechst High Intensity Objects (%)” value [4] of the same compound?
**A.** 2% and 0%

**Q.** What about the “Population Membrane Permeable-Phenotype (%)” value [4] of the same compound?
**A.** 3% and 4%

**Q.** What about the “Population Mitochondria Different-Phenotype (%)” value [4] of the same compound?
**A.** 2% and 8%

**Q.** What about the “Population Mitotic Cells (%)” value [4] of the same compound?
**A.** 17% and 15%

**Q.** What about the “Population Normal (%)” value [4] of the same compound?
**A.** 97% and 100%

**Q.** What about the “Population Pyknosed Nuclei (%)” value [4] of the same compound?
**A.** 8% and 9%

**Q.** And the “Population Tubulin-Different-Phenotype (%)” value [4]?
**A.** 2% and 6%

**Q.** And the “Total Cell Count” value [4]?
**A.** 272 and 135

**Q.** And the “Population Apoptotic (%)” value [5]?
**A.** 86% and 85%

**Q.** And the “Population Fragmented Nuclei (%)” value [5]?
**A.** 17% and 20%

**Q.** And the “Population Healthy Nuclei (%)” value [5]?
**A.** 75% and 68%

**Q.** What about the “Population Hoechst High Intensity Objects (%)” value [5] of the same compound?
**A.** 2% and 3%

**Q.** And the “Population Membrane Permeable-Phenotype (%)” value [5]?
**A.** 5% and 7%

**Q.** And the “Population Mitochondria Different-Phenotype (%)” value [5]?
**A.** 3%

**Q.** What about the “Population Mitotic Cells (%)” value [5] of the same compound?
**A.** 13% and 15%

**Q.** And the “Population Normal (%)” value [5]?
**A.** 97% and 96%

**Q.** And the “Population Pyknosed Nuclei (%)” value [5]?
**A.** 7% and 10%

**Q.** And the “Population Tubulin-Different-Phenotype (%)” value [5]?
**A.** 2% and 3%

**Q.** And the “Total Cell Count” value [5]?
**A.** 397 and 201

**Q.** And the “Population Apoptotic (%)” value [6]?
**A.** 83% and 87%

**Q.** What about the “Population Fragmented Nuclei (%)” value [6] of the same compound?
**A.** 22% and 21%

**Q.** What about the “Population Healthy Nuclei (%)” value [6] of the same compound?
**A.** 70% and 60%

**Q.** What about the “Population Hoechst High Intensity Objects (%)” value [6] of the same compound?
**A.** 1% and 4%

**Q.** What about the “Population Membrane Permeable-Phenotype (%)” value [6] of the same compound?
**A.** 6% and 4%

**Q.** What about the “Population Mitochondria Different-Phenotype (%)” value [6] of the same compound?
**A.** 2% and 3%

**Q.** And the “Population Mitotic Cells (%)” value [6]?
**A.** 16% and 12%

**Q.** What about the “Population Normal (%)” value [6] of the same compound?
**A.** 98% and 95%

**Q.** What about the “Population Pyknosed Nuclei (%)” value [6] of the same compound?
**A.** 7% and 17%

**Q.** What about the “Population Tubulin-Different-Phenotype (%)” value [6] of the same compound?
**A.** 2% and 6%

**Q.** And the “Total Cell Count” value [6]?
**A.** 347 and 188

**Q.** What does the source list for `O=C1NCc2ccc3c(-c4cccc(Cl)c4)c[nH]c3c21`?
**A.** Population Apoptotic (%) [1]: 16.88% and 44.83%; Population Fragmented Nuclei (%) [1]: 2.23% and 1.96%; Population Healthy Nuclei (%) [1]: 76.32% and 79.08%; Population Hoechst High Intensity Objects (%) [1]: 0%; Population Membrane Permeable-Phenotype (%) [1]: 1.46% and 3.31%; Population Mitochondria Different-Phenotype (%) [1]: 0% and 8.26%; Population Mitotic Cells (%) [1]: 83.12% and 55.17%; Population Normal (%) [1]: 100%; Population Pyknosed Nuclei (%) [1]: 21.45% and 18.95%; Population Tubulin-Different-Phenotype (%) [1]: 1.46% and 2.48%; Total Cell Count [1]: 359 and 153; Population Apoptotic (%) [2]: 31.03% and 23.81%; Population Fragmented Nuclei (%) [2]: 0.99% and 2.27%; Population Healthy Nuclei (%) [2]: 79.87% and 81.82%; Population Hoechst High Intensity Objects (%) [2]: 0%; Population Membrane Permeable-Phenotype (%) [2]: 2.89% and 3.7%; Population Mitochondria Different-Phenotype (%) [2]: 0% and 15.74%; Population Mitotic Cells (%) [2]: 68.97% and 76.19%; Population Normal (%) [2]: 100%; Population Pyknosed Nuclei (%) [2]: 19.14% and 15.91%; Population Tubulin-Different-Phenotype (%) [2]: 2.07% and 0.93%; Total Cell Count [2]: 303 and 132; Population Apoptotic (%) [3]: 34.38% and 19.64%; Population Fragmented Nuclei (%) [3]: 3.92% and 1.72%; Population Healthy Nuclei (%) [3]: 66.59% and 66.09%; Population Hoechst High Intensity Objects (%) [3]: 0% and 0.57%; Population Membrane Permeable-Phenotype (%) [3]: 0.69% and 3.48%; Population Mitochondria Different-Phenotype (%) [3]: 0% and 8.7%; Population Mitotic Cells (%) [3]: 65.62% and 80.36%; Population Normal (%) [3]: 100% and 99.43%; Population Pyknosed Nuclei (%) [3]: 29.49% and 32.18%; Population Tubulin-Different-Phenotype (%) [3]: 1.73% and 2.61%; Total Cell Count [3]: 434 and 175; Population Apoptotic (%) [4]: 50% and 28.3%; Population Fragmented Nuclei (%) [4]: 4.05% and 5.47%; Population Healthy Nuclei (%) [4]: 49.22% and 53.12%; Population Hoechst High Intensity Objects (%) [4]: 0.62% and 0%; Population Membrane Permeable-Phenotype (%) [4]: 0.63% and 8.82%; Population Mitochondria Different-Phenotype (%) [4]: 0% and 8.82%; Population Mitotic Cells (%) [4]: 50% and 71.7%; Population Normal (%) [4]: 99.38% and 100%; Population Pyknosed Nuclei (%) [4]: 46.73% and 41.41%; Population Tubulin-Different-Phenotype (%) [4]: 1.27% and 1.47%; Total Cell Count [4]: 323 and 128; Population Apoptotic (%) [5]: 63.69% and 70.59%; Population Fragmented Nuclei (%) [5]: 9.74% and 8.94%; Population Healthy Nuclei (%) [5]: 47.18% and 43.58%; Population Hoechst High Intensity Objects (%) [5]: 0%; Population Membrane Permeable-Phenotype (%) [5]: 1.63% and 6.41%; Population Mitotic Cells (%) [5]: 36.31% and 29.41%; Population Normal (%) [5]: 100%; Population Pyknosed Nuclei (%) [5]: 43.08% and 47.49%; Population Tubulin-Different-Phenotype (%) [5]: 6.52% and 2.56%; Total Cell Count [5]: 390 and 179; Population Apoptotic (%) [6]: 70.56% and 84.62%; Population Fragmented Nuclei (%) [6]: 6.99% and 3.12%; Population Healthy Nuclei (%) [6]: 38.3% and 46.09%; Population Hoechst High Intensity Objects (%) [6]: 0%; Population Membrane Permeable-Phenotype (%) [6]: 2.38% and 6.78%; Population Mitotic Cells (%) [6]: 29.44% and 15.38%; Population Normal (%) [6]: 100%; Population Pyknosed Nuclei (%) [6]: 54.71% and 50.78%; Population Tubulin-Different-Phenotype (%) [6]: 10.32% and 5.08%; Total Cell Count [6]: 329 and 128
